Measurements published in ChEMBL document CHEMBL4000211, “Discovery of novel polycyclic spiro-fused carbocyclicoxindole-based anticancer agents” (Eur J Med Chem, 2017).
Activity calls are given as the source filed them. The rule behind the calls is not given here.

Key:
[1] = tested on: HCT-116; assay: Induction of apoptosis in human HCT116 cells assessed as early apoptotic cells at 12.5 uM after 24 hrs by annexin V-FITC/propidium iodide staining-based flow cytometric method (reference value: 1.9%); format: functional
[2] = tested on: HCT-116; assay: Induction of apoptosis in human HCT116 cells assessed as late apoptotic cells at 10 uM after 48 hrs by annexin V-FITC/propidium iodide staining-based flow cytometric method (reference value: 1.06%); format: functional
[3] = tested on: HCT-116; assay: Cell cycle arrest in human HCT116 cells assessed as accumulation at sub G1 phase at 7.5 uM after 48 hrs by propidium iodide staining-based flow cytometric method (reference value: 0.86%); format: functional
[4] = tested on: HCT-116; assay: Induction of apoptosis in human HCT116 cells assessed as early apoptotic cells at 12.5 uM after 48 hrs by annexin V-FITC/propidium iodide staining-based flow cytometric method (reference value: 1.6%); format: functional
[5] = tested on: HCT-116; assay: Cell cycle arrest in human HCT116 cells assessed as accumulation at G2 phase at 10 uM after 48 hrs by propidium iodide staining-based flow cytometric method (reference value: 31.27%); format: functional
[6] = tested on: HCT-116; assay: Induction of apoptosis in human HCT116 cells assessed as late apoptotic cells at 7.5 uM after 24 hrs by annexin V-FITC/propidium iodide staining-based flow cytometric method (reference value: 2.77%); format: functional
[7] = tested on: NCI-H1299; assay: Antiproliferative activity against human NCI-H1299 cells after 48 hrs by MTT assay; format: functional, cell-based; conditions: NCI-H1299, 48 h
How it was run: (§1)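 Cells seeded at 3×10³/well and grown 24 h, then exposed 48 h to six final concentrations, twofold steps down from 30. MTT (5 mg/mL) was added for 2–4 h at 37 °C. Supernatant was removed, formazan dissolved in DMSO, and OD read at 570 nm. Results are given as IC50, or as percent inhibition where IC50 exceeds the top concentration. At least three runs.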

[8] = tested on: HCT-116; assay: Induction of apoptosis in human HCT116 cells assessed as necrotic cells at 7.5 uM after 24 hrs by annexin V-FITC/propidium iodide staining-based flow cytometric method (reference value: 1.85%); format: functional
How it was run: (§2)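 HCT116 cells seeded at 1×10⁶ cells/mL in 6-well plates for 24 h, then exposed to 0, 7.5, 10 or 12.5 μM for a further 24 h or 48 h. Cells washed twice in PBS, then stained with Annexin V-FITC plus PI (100 μg/mL stock) in binding buffer (10 mM HEPES, pH 7.4, 2.5 mM CaCl₂) for 30 min at room temperature in the dark. Early and late apoptotic fractions gated by flow cytometry.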

[9] = tested on: NCI-H1975; assay: Antiproliferative activity against human NCI-H1975 cells after 48 hrs by MTT assay; format: functional, cell-based; conditions: NCI-H1975, 48 h; how it was run: as §1
[10] = tested on: HCT-116; assay: Induction of apoptosis in human HCT116 cells assessed as viable cells at 7.5 uM after 48 hrs by annexin V-FITC/propidium iodide staining-based flow cytometric method (reference value: 95.05%); format: functional; conditions: HCT-116, 48 h, read-out: Activity; how it was run: as §2
[11] = tested on: BGC-823; assay: Antiproliferative activity against human BGC823 cells after 48 hrs by MTT assay; format: functional, cell-based; conditions: BGC-823, 48 h; how it was run: as §1
[12] = tested on: HCT-116; assay: Cell cycle arrest in human HCT116 cells assessed as accumulation at S phase at 10 uM after 48 hrs by propidium iodide staining-based flow cytometric method (reference value: 34.83%); format: functional
[13] = target: E3 ubiquitin-protein ligase Mdm2 (Homo sapiens) (UniProt Q00987); assay: Inhibition of MDM2-mediated p53 degradation in human HCT116 cells assessed as increase in MDM2 levels at 7.5 to 12.5 uM after 24 hrs by Western blot method; format: cell-based
How it was run: (§3)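 Treated HCT116 cells lysed on ice in RIPA buffer with 1% protease inhibitor cocktail. Lysates cleared at 13000 g for 20 min at 4 °C and protein measured by BCA. Equal protein amounts run on SDS-PAGE, transferred to PVDF and probed with primary then HRP secondary antibodies. Bands detected by enhanced chemiluminescence; 24 h treatment.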

[14] = tested on: HCT-116; assay: Cell cycle arrest in human HCT116 cells assessed as accumulation at S phase at 7.5 uM after 24 hrs by propidium iodide staining-based flow cytometric method (reference value: 36.43%); format: functional
[15] = tested on: HCT-116; assay: Induction of apoptosis in human HCT116 cells assessed as early apoptotic cells at 7.5 uM after 48 hrs by annexin V-FITC/propidium iodide staining-based flow cytometric method (reference value: 1.6%); format: functional
[16] = tested on: HCT-116; assay: Induction of apoptosis in human HCT116 cells assessed as necrotic cells at 12.5 uM after 48 hrs by annexin V-FITC/propidium iodide staining-based flow cytometric method (reference value: 2.29%); format: functional; how it was run: as §2
[17] = tested on: HCT-116; assay: Induction of apoptosis in human HCT116 cells assessed as nuclear fragmentation at 7.5 to 12.5 uM after 24 hrs by Hoechst 33342 staining-based fluorescence microscopic method; format: functional, cell-based
How it was run: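 HCT116 cells (1×10⁵/well) cultured 24 h, then exposed to 0, 7.5, 10 or 12.5 μM (final) for 24 h. Rinsed in PBS, fixed in 75% ethanol and checked by inverted microscopy. Then stained with Hoechst 33342 (2 μg/mL in PBS) and scored for apoptotic nuclear morphology under fluorescence microscopy.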

[18] = tested on: HCT-116; assay: Cell cycle arrest in human HCT116 cells assessed as accumulation at sub G1 phase at 7.5 uM after 24 hrs by propidium iodide staining-based flow cytometric method (reference value: 1.73%); format: functional
[19] = tested on: HCT-116; assay: Induction of apoptosis in human HCT116 cells assessed as late apoptotic cells at 10 uM after 24 hrs by annexin V-FITC/propidium iodide staining-based flow cytometric method (reference value: 2.77%); format: functional
[20] = target: E3 ubiquitin-protein ligase Mdm2 (Homo sapiens) (UniProt Q00987); assay: Inhibition of MDM2-mediated p53 degradation in human HCT116 cells assessed as increase in p53 levels at 7.5 to 12.5 uM after 24 hrs by Western blot method; format: cell-based; how it was run: as §3
[21] = tested on: HCT-116; assay: Cell cycle arrest in human HCT116 cells assessed as accumulation at S phase at 10 uM after 24 hrs by propidium iodide staining-based flow cytometric method (reference value: 36.43%); format: functional
[22] = tested on: HCT-116; assay: Cell cycle arrest in human HCT116 cells assessed as accumulation at G1 phase at 10 uM after 24 hrs by propidium iodide staining-based flow cytometric method (reference value: 43.79%); format: functional
[23] = tested on: HCT-116; assay: Cell cycle arrest in human HCT116 cells assessed as accumulation at G2 phase at 7.5 uM after 48 hrs by propidium iodide staining-based flow cytometric method (reference value: 31.27%); format: functional
[24] = tested on: HCT-116; assay: Induction of apoptosis in human HCT116 cells assessed as late apoptotic cells at 12.5 uM after 48 hrs by annexin V-FITC/propidium iodide staining-based flow cytometric method (reference value: 1.06%); format: functional
[25] = tested on: HCT-116; assay: Induction of apoptosis in human HCT116 cells assessed as late apoptotic cells at 7.5 uM after 48 hrs by annexin V-FITC/propidium iodide staining-based flow cytometric method (reference value: 1.06%); format: functional
[26] = tested on: HCT-116; assay: Induction of apoptosis in human HCT116 cells assessed as viable cells at 12.5 uM after 48 hrs by annexin V-FITC/propidium iodide staining-based flow cytometric method (reference value: 95.05%); format: functional; conditions: HCT-116, 48 h, read-out: Activity; how it was run: as §2
[27] = tested on: HCT-116; assay: Induction of apoptosis in human HCT116 cells assessed as necrotic cells at 10 uM after 48 hrs by annexin V-FITC/propidium iodide staining-based flow cytometric method (reference value: 2.29%); format: functional

Chain of E3 ubiquitin-protein ligase Mdm2 (Homo sapiens) (Q00987 whole entry, looked up): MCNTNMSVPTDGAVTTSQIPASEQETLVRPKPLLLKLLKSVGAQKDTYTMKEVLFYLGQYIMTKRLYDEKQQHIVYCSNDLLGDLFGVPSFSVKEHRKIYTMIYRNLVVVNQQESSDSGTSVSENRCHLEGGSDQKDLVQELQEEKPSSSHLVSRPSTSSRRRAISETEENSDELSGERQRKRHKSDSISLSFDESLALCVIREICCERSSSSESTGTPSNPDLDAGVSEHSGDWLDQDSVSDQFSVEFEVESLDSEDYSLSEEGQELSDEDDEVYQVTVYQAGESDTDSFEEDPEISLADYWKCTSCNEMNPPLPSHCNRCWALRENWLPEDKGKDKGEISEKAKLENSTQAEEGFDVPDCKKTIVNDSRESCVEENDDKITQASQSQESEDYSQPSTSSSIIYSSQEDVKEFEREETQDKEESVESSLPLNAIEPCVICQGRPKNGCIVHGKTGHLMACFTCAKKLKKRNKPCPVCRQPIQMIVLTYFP

IC50 [7]: > 30 µM | IC50 [9]: 13.7 µM | IC50 [11]: > 30 µM | inhibition [13]: Active | inhibition [20]: Active
Structure (SMILES): C[C@@H]1Oc2ccc3ccccc3c2[C@@H]2[C@@H]1C=C(C=O)[C@@H](C)[C@]21C(=O)Nc2ccccc21
Activity [1]: 33.2% | Activity [2]: 8.18% | Activity [3]: 4.19% | Activity [4]: 47.17% | Activity [5]: 18.42% | Activity [6]: 4.71% | Activity [8]: 1.6% | viability at 7.5 µM [10]: 91.7% | Activity [12]: 18.5% | Activity [14]: 32.56% | Activity [15]: 4.18% | Activity [16]: 5.28% | Activity [17]: Active | Activity [18]: 3.18% | Activity [19]: 10.13% | Activity [21]: 7.13% | Activity [22]: 75.18% | Activity [23]: 26.41% | Activity [24]: 18.89% | Activity [25]: 2.09% | viability at 12.5 µM [26]: 28.6% | Activity [27]: 2.82%
